From PubChem
MrgX1 ag = activates human MrgX1 receptor signaling; 310,000 tested, 0.44% active; MrgX1-HEK293 cells, Fluo-4 calcium fluorescence, agonist mode; hits give high values; B-score at 10 µM;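 active = calcium response B-score plate-corrected fluorescence ratio at least 3 library SD, with starting fluorescence B-score inside 5 SD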
Target sequence (Q96LB2 whole entry, looked up): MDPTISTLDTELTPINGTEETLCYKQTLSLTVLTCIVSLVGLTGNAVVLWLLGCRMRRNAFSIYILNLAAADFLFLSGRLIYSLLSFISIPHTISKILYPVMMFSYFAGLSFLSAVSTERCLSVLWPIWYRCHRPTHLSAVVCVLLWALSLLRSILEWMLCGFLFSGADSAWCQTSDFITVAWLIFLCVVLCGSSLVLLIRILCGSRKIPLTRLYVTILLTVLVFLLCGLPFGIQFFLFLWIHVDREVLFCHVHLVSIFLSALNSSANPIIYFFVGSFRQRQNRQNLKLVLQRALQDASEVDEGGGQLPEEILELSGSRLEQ
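Test system: Stable human MrgX1 HEK293 cell line | Schedule: Overnight plating before 1 h dye loading | Read-out basis: Baseline-normalised fluorescence change ratio, B-scored | Detection: Kinetic calcium dye fluorescence, Fluo-4 NW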
MrgX1 antagonist = human MrgX1 receptor antagonism, primary screen | Q96LB2 | MRGX1-HEK293 calcium flux, Fluo-4, BAM8-22 antagonism; hits give low values | B-score at 10 µM | 310,000 tested, 1.3% active | AID 588676;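 active = calcium-response B-score plate-corrected more than 3 library SD below zero, starting fluorescence within 5 deviations, no agonist response on first addition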;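 note: peak minus trough fluorescence over baseline after final BAM8-22 challenge near maximal dose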
RGS4 inh = human RGS4 inhibition; P49798; HEK293 M3R/RGS4 inducible, Fluo-4 calcium flux; hits give high values; triggered by carbachol at its EC20; B-score at 10 µM; 310,000 tested, 0.45% active; AID 463165;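 active = B-score, a plate-corrected calcium signal, over three deviations above library mean, with baseline fluorescence within five deviations of library mean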;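 note: RGS4 expression induced by doxycycline in cells with stable M3 receptor; B-score is computed from the integrated fluorescence ratio over baseline after carbachol; higher B-score means a larger calcium signal and so more RGS4 inhibition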
Target sequence (P49798 whole entry, looked up): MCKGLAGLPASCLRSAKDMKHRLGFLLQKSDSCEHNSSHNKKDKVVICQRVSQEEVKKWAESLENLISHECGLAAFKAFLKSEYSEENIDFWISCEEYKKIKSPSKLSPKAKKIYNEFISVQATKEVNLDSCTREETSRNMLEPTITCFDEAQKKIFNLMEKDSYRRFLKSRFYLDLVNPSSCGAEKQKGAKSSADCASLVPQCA
RGS4 pot = potentiators or activators of RGS4 | HEK293 M3R/inducible RGS4, carbachol calcium flux Fluo4; hits give low values | B-score at 10 µM | 310,000 tested, 0.92% active | AID 463111;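 active = B-score of the integrated calcium signal more than 4 SD below the library mean, with starting fluorescence not abnormally high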;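 note: negative B-score means reduced calcium response which marks RGS4 activation or potentiation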
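Also added: carbachol at ECmax as muscarinic agonist stimulus; Assay system: HEK293 cells with stable M3R and inducible RGS4; Timing: overnight RGS4 induction, 30 min dye load 37 °C, 20 min compound RT; Measured by: Fluo4-AM (2 µM) calcium-flux fluorescence, kinetic read.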
MrgX1 PAM = human MrgX1 positive allosteric modulation, primary screen; B-score at 10 µM; Q96LB2; MrgX1-HEK293, Fluo-4 calcium flux, FDSS; hits give high values; 310,000 tested, 0.63% active;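 active = plate-corrected calcium response at least 3 library SD above typical, normal starting fluorescence, not activating the receptor alone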;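 note: compound read alongside a low EC10 to EC30 dose of BAM8-22 agonist; peak minus trough fluorescence over baseline measured at the second addition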
RGS4 inh valid = validation of RGS4 inhibitors; shares compounds with RGS4 inh; HEK293 M3R/RGS4, carbachol calcium Fluo-4 fluorescence; carbachol added at its EC20; 0 = buffer wells, 100 = carbachol control; calcium response, % at 10 µM; 1,700 tested, 65% active; AID 492999;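 active = duplicate-averaged calcium response above the buffer-only control mean plus 5 SD of those controls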;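 note: integrated fluorescence ratio F max minus min over baseline F0; higher response in RGS4-induced cells means RGS4 inhibition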
M3R Ca ctr = checks RGS4 inhibitor effects in non-induced HEK293 M3R cells; shares compounds with RGS4 inh; carbachol calcium Fluo-4; submaximal (EC20) carbachol stimulus; buffer wells 0%, carbachol control wells 100%; activity (percent), % at 10 µM; 1,900 tested, 20% active; call rule not given here;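 note: RGS4 induction absent so cells express M3R without RGS4; higher means more calcium signal and flags a non-specific hit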
RGS4 inh ctr2 = second counter-screen for RGS4 inhibitors: non-induced cells without carbachol | shares compounds with RGS4 inh | HEK293 M3R/RGS4 non-induced, Fluo-4 calcium, no carbachol; normalised: buffer wells 0%, carbachol wells 100% | AID 493001 | 1,900 tested, 22% active | calcium response (agonist-mode artifact), % at 10 µM;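 active = duplicate-averaged calcium rise in uninduced cells above buffer wells' mean plus 5 SD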
The depositor's hits bear a star; i = inactive; x = no result given. Only some compounds are listed: those with a hit (about 3.5% of all), similar ones and a draw of the others.

SMILES	MrgX1 ag	MrgX1 antagonist	RGS4 inh	RGS4 pot	MrgX1 PAM	RGS4 inh valid	M3R Ca ctr	RGS4 inh ctr2
O=C(O)C1=NOC(CNc2ncc(C(F)(F)F)cc2Cl)C1 (centres undefined)	i	i	5*	i	i	5.0%*	48%*	i
NC(=O)C(=O)NN=C1C2CC3CC(C2)CC1C3	i	i	i	i	i	x	x	x
O=C(Cc1ccc(Cl)cc1)Nc1cccnc1	i	i	i	i	i	x	x	x
C=C(C)C1(O)OC(=O)C=C1OC (centres undefined)	i	i	7.8*	i	i	9.0%*	i	i
CC(=O)Nc1ccc(S(=O)(=O)NCc2ccc(C(=O)NCc3ccc(Cl)cc3)cc2)cc1	i	i	i	i	i	x	x	x
O=c1[nH][nH]cc1C=NCc1cccnc1	i	i	i	i	i	x	x	x
O=C(c1ccc(Cl)c(S(=O)(=O)N2CCCCC2)c1)N1CCN(c2ccccc2)CC1	i	i	i	i	i	x	x	x
CCN(Cc1ccncc1)Cc1c(O)ccc2cc(Br)ccc12	x	x	4.8*	i	x	i	i	i
COc1ccc(CCN2CC(C(=O)N3CCN(C(C)=O)CC3)CCC2=O)cc1 (centres undefined)	i	i	i	i	i	x	x	x
Cc1ccc(Nc2nnc(SCC(=O)c3ccc(Br)s3)s2)c(C)c1	i	i	i	i	i	x	x	x
CCOC(=O)c1c(-c2ccc(C)o2)csc1NC(=O)CSc1nnc(C)s1	i	i	i	i	i	i	i	i
COc1ccc(NC(=O)n2ncc3c(C)cccc32)cc1OC	i	i	i	i	i	x	x	x
NNC(=O)C1=NOC(CNc2ncc(C(F)(F)F)cc2Cl)C1 (centres undefined)	i	i	i	i	i	x	x	x
Cc1[nH]n(-c2ccccc2)c(=O)c1C(C[N+](=O)[O-])c1ccc(Br)cc1 (centres undefined)	i	i	8.4*	i	6.8*	32%*	51%*	28%*
Cc1cc(C)n(C(C[N+](=O)[O-])c2ccc(Cl)cc2)n1 (centres undefined)	i	i	14*	i	i	8.0%*	44%*	22%*
CC(C(=O)Nc1ccccc1C(=O)O)n1c(C(F)(F)F)nc2ccccc21 (centres undefined)	i	i	i	i	i	x	x	x
O=C1/C(=C/c2ccc([N+](=O)[O-])cc2)C=C(c2ccccc2)N1c1ccccc1	i	i	i	i	i	i	i	i
CC(C)Sc1cc(N2CCCC2)nc(-c2ccc(F)cc2)n1	i	i	9.2*	i	i	26%*	i	i
O=C1/C(=C\c2ccccn2)SC(=S)N1c1ccc(S(=O)(=O)Nc2nccs2)cc1	i	i	5.9*	i	i	20%*	i	i
Cc1ccnc(Nc2nc(-c3ccc(Cl)cc3)cs2)c1	i	i	i	i	i	x	x	x
O=C(O)CSc1nc(-c2ccc(Cl)cc2)nc2c1oc1ccccc12	i	i	4.8*	i	i	9.0%*	i	7.0%*
CCOC(=O)N1CCC(NC(=O)c2ccc(CNS(=O)(=O)c3ccc(F)cc3)cc2)CC1	i	i	i	i	i	x	x	x
Cc1cc(C2(c3ccc(O)c(C)c3)C(=O)N(C)c3ccc(Br)cc32)ccc1O	i	i	13*	i	i	28%*	i	i
CC(C)NCC(O)c1cc(O)cc(O)c1 (centres undefined)	i	i	4.8*	i	i	22%*	52%*	i
CN(C)CCCNc1ncnc2oc(-c3ccccc3)c(-c3ccccc3)c12	i	i	i	i	i	x	x	x
SMILES	MrgX1 ag	MrgX1 antagonist	RGS4 inh	RGS4 pot	MrgX1 PAM	RGS4 inh valid	M3R Ca ctr	RGS4 inh ctr2
COc1ccccc1OCCSc1nc2ccccc2n1CCO	i	i	i	i	i	x	x	x
O=c1oc2c3c4c(cc2s1)CCCN4CCC3	i	i	i	i	i	x	x	x
CCN(CC)c1ccc(C(=O)N/N=C/c2ccc(OC)cc2OC)cc1	i	i	i	i	i	x	x	x
COc1ccc(CN(C(=O)CSc2nnc(-c3ccc(F)cc3)o2)c2ccc(F)cc2)cc1	i	i	i	i	i	x	x	x
CSc1c(C#N)c(N)c(C#N)c2c1COC(C)(C)C2	i	i	5.8*	i	i	5.5%*	i	i
CCc1ccc(N2C(=O)c3ccc4c5c(ccc(c35)C2=O)CC4)cc1	i	i	i	i	i	x	x	x
COc1nc(N)nc(NC(=O)c2cccs2)c1N=O	i	i	8.1*	i	i	16%*	i	i
Cc1ccc(-n2c3c(c(=O)[nH]c2=O)C(NS(=O)(=O)c2ccc(C)cc2)(C(F)(F)F)C(=O)N3)cc1 (centres undefined)	i	i	i	i	i	x	x	x
COc1cccc(NC2=C(NCCO)C(=O)c3ccccc3C2=O)c1	i	i	i	i	i	x	x	x
N#C/C(=C\c1ccc(OC(F)F)cc1)C(=O)N1CCCCC1	i	i	5.8*	i	i	16%*	i	i
CCc1nc(SC)[nH]c(=O)c1C	i	i	i	i	i	x	x	x
N#Cc1ccc(C(=O)Nc2nnc(-c3cccs3)o2)cc1	i	i	i	i	i	x	x	x
Cc1nc2ccccc2cc1OCc1ccc(Cl)cc1	i	i	i	i	i	x	x	x
S=C(Nc1ccccc1)Nc1nc2ccccc2n1CCOc1ccc(Cl)cc1	i	i	6.2*	i	i	16%*	34%*	i
COc1cc(OC)c(S(=O)(=O)N2CCOCC2)cc1S(=O)(=O)N1CCOCC1	i	i	i	i	i	x	x	x
